Columns and labels:
M14 = assay: Cytotoxicity against human M14 cells assessed as cell growth at 5 uM by SRB assay; format: functional; details: read-out: Activity
BT-549 = assay: Cytotoxicity against human BT549 cells by SRB assay; format: functional
NCI-H522 [1] = assay: Cytotoxicity against human NCI-H522 cells assessed as cell growth at 0.005 uM by SRB assay; format: functional; details: read-out: Activity
NCI-H226 [2] = assay: Cytotoxicity against human NCI-H226 cells assessed as cell growth at 0.05 uM by SRB assay; format: functional; details: read-out: Activity
ACHN [3] = assay: Cytotoxicity against human ACHN cells assessed as cell growth at 0.005 uM by SRB assay; format: functional; details: read-out: Activity
NCI-H522 [4] = assay: Cytotoxicity against human NCI-H522 cells assessed as cell growth at 50 uM by SRB assay; format: functional; details: read-out: Activity
OVCAR-5 = assay: Cytotoxicity against human OVCAR5 cells assessed as cell growth at 50 uM by SRB assay; format: functional; details: read-out: Activity
RPMI-8226 [5] = assay: Cytotoxicity against human RPMI8226 cells assessed as cell growth at 5 uM by SRB assay; format: functional; details: read-out: Activity
RXF 393 [6] = assay: Cytotoxicity against human RXF393 cells assessed as cell growth at 5 uM by SRB assay; format: functional; details: read-out: Activity
OVCAR-4 [7] = assay: Cytotoxicity against human OVCAR4 cells assessed as cell growth at 5 uM by SRB assay; format: functional; details: read-out: Activity
ACHN [8] = assay: Cytotoxicity against human ACHN cells assessed as cell growth at 0.05 uM by SRB assay; format: functional; details: read-out: Activity
UACC-62 [9] = assay: Cytotoxicity against human UACC62 cells assessed as cell growth at 50 uM by SRB assay; format: functional; details: read-out: Activity
IGROV-1 [10] = assay: Cytotoxicity against human IGROV1 cells assessed as cell growth at 50 uM by SRB assay; format: functional; details: read-out: Activity
OVCAR-4 [11] = assay: Cytotoxicity against human OVCAR4 cells assessed as cell growth at 50 uM by SRB assay; format: functional; details: read-out: Activity
[12] = Cytotoxicity against etoposide-resistant human K/VP.5 cells assessed as cell growth inhibition after 72 hrs by MTS assay; format: functional, cell-based; details: K/VP.5, 72 h
Procedure, shortened: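 K/VP.5 cells are a K562-derived subline, 26-fold etoposide-resistant, with decreased topoisomerase IIα mRNA and protein. Cells were grown in suspension in αMEM with 10% fetal calf serum. Drugs were given from DMSO stocks, with final DMSO typically 0.4% or less. Read-out was MTS absorbance after 72 h. Typically nine concentrations were run in duplicate on two days. IC50 came from a four-parameter logistic fit.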

SF-295 [13] = assay: Cytotoxicity against human SF295 cells assessed as cell growth at 0.005 uM by SRB assay; format: functional; details: read-out: Activity
HCC 2998 = assay: Cytotoxicity against human HCC2998 cells assessed as cell growth at 50 uM by SRB assay; format: functional; details: read-out: Activity
Procedure, shortened: (§1)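 Measured in the NCI-60 human tumour cell line panel using five-dose testing. Growth was recorded at each dose for each cell line, and a GI50 was derived for each line.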

KM12 = assay: Cytotoxicity against human KM12 cells assessed as cell growth at 5 uM by SRB assay; format: functional; details: read-out: Activity
786-0 [14] = assay: Cytotoxicity against human 786-0 cells assessed as cell growth at 0.05 uM by SRB assay; format: functional; details: read-out: Activity
SF-268 = assay: Cytotoxicity against human SF268 cells assessed as cell growth at 5 uM by SRB assay; format: functional; details: read-out: Activity
786-0 [15] = assay: Cytotoxicity against human 786-0 cells assessed as cell growth at 0.005 uM by SRB assay; format: functional; details: read-out: Activity
SK-MEL-2 [16] = assay: Cytotoxicity against human SK-MEL-2 cells assessed as cell growth at 0.005 uM by SRB assay; format: functional; details: read-out: Activity
OVCAR-3 [17] = assay: Cytotoxicity against human OVCAR3 cells by SRB assay; format: functional
Procedure, shortened: (§2)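 NCI-60 panel screen; 5-dose testing giving GI50 per cell line, plus a single 10 µM one-dose test. Method details not given beyond the NCI screen.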

RPMI-8226 [18] = assay: Cytotoxicity against human RPMI8226 cells assessed as cell growth at 0.5 uM by SRB assay; format: functional; details: read-out: Activity
SK-OV-3 = assay: Cytotoxicity against human SKOV3 cells assessed as cell growth at 5 uM by SRB assay; format: functional; details: read-out: Activity
MCF7 = assay: Cytotoxicity against human MCF7 cells assessed as cell growth at 0.05 uM by SRB assay; format: functional; details: read-out: Activity
COLO 205 = assay: Cytotoxicity against human COLO205 cells assessed as cell growth at 0.05 uM by SRB assay; format: functional; details: read-out: Activity
OVCAR-8 = assay: Cytotoxicity against human OVCAR8 cells assessed as cell growth at 0.05 uM by SRB assay; format: functional; details: read-out: Activity
ACHN [19] = assay: Cytotoxicity against human ACHN cells by SRB assay; format: functional
ACHN [20] = assay: Cytotoxicity against human ACHN cells assessed as cell growth at 50 uM by SRB assay; format: functional; details: read-out: Activity
SF-295 [21] = assay: Cytotoxicity against human SF295 cells assessed as cell growth at 50 uM by SRB assay; format: functional; details: read-out: Activity
SK-MEL-2 [22] = assay: Cytotoxicity against human SK-MEL-2 cells by SRB assay; format: functional; procedure, shortened: as §2
RXF 393 [23] = assay: Cytotoxicity against human RXF393 cells assessed as cell growth at 0.5 uM by SRB assay; format: functional; details: read-out: Activity
OVCAR-3 [24] = assay: Cytotoxicity against human OVCAR3 cells assessed as cell growth at 0.005 uM by SRB assay; format: functional; details: read-out: Activity
RPMI-8226 [25] = assay: Cytotoxicity against human RPMI8226 cells by SRB assay; format: functional; procedure, shortened: as §2
U-251 [26] = assay: Cytotoxicity against human U251 cells assessed as cell growth at 0.5 uM by SRB assay; format: functional; details: read-out: Activity
U-251 [27] = assay: Cytotoxicity against human U251 cells by SRB assay; format: functional; procedure, shortened: as §2
IGROV-1 [28] = assay: Cytotoxicity against human IGROV1 cells assessed as cell growth at 0.5 uM by SRB assay; format: functional; details: read-out: Activity; procedure, shortened: as §1
U-251 [29] = assay: Cytotoxicity against human U251 cells assessed as cell growth at 0.005 uM by SRB assay; format: functional; details: read-out: Activity
NCI-H226 [30] = assay: Cytotoxicity against human NCI-H226 cells assessed as cell growth at 5 uM by SRB assay; format: functional; details: read-out: Activity
SR = assay: Cytotoxicity against human SR cells assessed as cell growth at 5 uM by SRB assay; format: functional; details: read-out: Activity
UACC-62 [31] = assay: Cytotoxicity against human UACC62 cells assessed as cell growth at 0.5 uM by SRB assay; format: functional; details: read-out: Activity
[32] = read-out: LC50 (the source's name)
[33] = read-out: pLC50 (the source's name) (converted)

COc1cc([C@@H]2c3cc4c(cc3[C@@H](NC(=O)CN3CCN(CCCCCCCCCCN5CCN(CC(=O)N[C@@H]6c7cc8c(cc7[C@@H](c7cc(OC)c(O)c(OC)c7)[C@H]7C(=O)OC[C@@H]76)OCO8)CC5)CC3)[C@H]3COC(=O)[C@H]23)OCO4)cc(OC)c1O
growth at 5 µM (M14): -36%
GI50 (BT-549; read-out: GI50): 576 nM
TGI (BT-549; read-out: TGI): 1460 nM
GI50 (BT-549; read-out: pGI50 (converted)): 575 nM
TGI (BT-549; read-out: pTGI (converted)): 1480 nM
growth at 0.005 µM (NCI-H522 [1]): 97%
growth at 0.05 µM (NCI-H226 [2]): 83%
growth at 0.005 µM (ACHN [3]): 100%
growth at 50 µM (NCI-H522 [4]): -55%
growth at 50 µM (OVCAR-5): -88%
growth at 5 µM (RPMI-8226 [5]): -15%
growth at 5 µM (RXF 393 [6]): -34%
growth at 5 µM (OVCAR-4 [7]): -28%
growth at 0.05 µM (ACHN [8]): 88%
growth at 50 µM (UACC-62 [9]): -30%
growth at 50 µM (IGROV-1 [10]): -41%
growth at 50 µM (OVCAR-4 [11]): -77%
IC50 [12]: 114 nM
growth at 0.005 µM (SF-295 [13]): 92%
growth at 50 µM (HCC 2998): -100%
growth at 5 µM (KM12): -22%
growth at 0.05 µM (786-0 [14]): 89%
growth at 5 µM (SF-268): -34%
growth at 0.005 µM (786-0 [15]): 97%
growth at 0.005 µM (SK-MEL-2 [16]): 99%
GI50 (OVCAR-3 [17]; read-out: GI50): 1810 nM
CC50 (OVCAR-3 [17]; [32]): 49.9 µM
TGI (OVCAR-3 [17]; read-out: TGI): 13.8 µM
GI50 (OVCAR-3 [17]; read-out: pGI50 (converted)): 1820 nM
CC50 (OVCAR-3 [17]; [33]): 50.1 µM
TGI (OVCAR-3 [17]; read-out: pTGI (converted)): 13.8 µM
growth at 0.5 µM (RPMI-8226 [18]): -2%
growth at 5 µM (SK-OV-3): 4%
growth at 0.05 µM (MCF7): 61%
growth at 0.05 µM (COLO 205): 90%
growth at 0.05 µM (OVCAR-8): 92%
GI50 (ACHN [19]; read-out: GI50): 320 nM
CC50 (ACHN [19]; [32]): 2950 nM
TGI (ACHN [19]; read-out: TGI): 1110 nM
GI50 (ACHN [19]; read-out: pGI50 (converted)): 324 nM
CC50 (ACHN [19]; [33]): 2950 nM
TGI (ACHN [19]; read-out: pTGI (converted)): 1120 nM
growth at 50 µM (ACHN [20]): -87%
growth at 50 µM (SF-295 [21]): -44%
GI50 (SK-MEL-2 [22]; read-out: GI50): 3.96 µM
CC50 (SK-MEL-2 [22]; [32]): 41 µM
TGI (SK-MEL-2 [22]; read-out: TGI): 13.9 µM
GI50 (SK-MEL-2 [22]; read-out: pGI50 (converted)): 3.98 µM
CC50 (SK-MEL-2 [22]; [33]): 40.7 µM
TGI (SK-MEL-2 [22]; read-out: pTGI (converted)): 13.8 µM
growth at 0.5 µM (RXF 393 [23]): 71%
growth at 0.005 µM (OVCAR-3 [24]): 100%
GI50 (RPMI-8226 [25]; read-out: GI50): 16.3 nM
CC50 (RPMI-8226 [25]; [32]): > 50 µM
TGI (RPMI-8226 [25]; read-out: TGI): 369 nM
GI50 (RPMI-8226 [25]; read-out: pGI50 (converted)): 16.2 nM
CC50 (RPMI-8226 [25]; [33]): > 50.1 µM
TGI (RPMI-8226 [25]; read-out: pTGI (converted)): 372 nM
growth at 0.5 µM (U-251 [26]): 51%
GI50 (U-251 [27]; read-out: GI50): 532 nM
CC50 (U-251 [27]; [32]): 23.4 µM
TGI (U-251 [27]; read-out: TGI): 6.27 µM
GI50 (U-251 [27]; read-out: pGI50 (converted)): 537 nM
CC50 (U-251 [27]; [33]): 23.4 µM
TGI (U-251 [27]; read-out: pTGI (converted)): 6.31 µM
growth at 0.5 µM (IGROV-1 [28]): 44%
growth at 0.005 µM (U-251 [29]): 85%
growth at 5 µM (NCI-H226 [30]): 35%
growth at 5 µM (SR): -26%
growth at 0.5 µM (UACC-62 [31]): 81%

— ChEMBL document CHEMBL3588757, “Structure-based design, synthesis and biological testing of piperazine-linked bis-epipodophyllotoxin etoposide analogs” (Bioorg Med Chem, 2015)
